Active and inactive are the calls of the source.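 Rule for the calls, unless noted: active = current rise at least 3 SD above the untreated control mean in each of two repeat wells; inactive = the rest.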
Assays:
[1] = thallium flux activation in parental CHO cells, counter-screen for KCNQ1 potentiator project (AID 493006;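 active = duplicate-averaged activation above buffer control mean plus 5 SD of those controls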); settings: parental CHO-K1 cells, FluxOR thallium flux, at 10 µM; active compounds read high
In short: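 Assay system: Untransfected host CHO-K1 cells with FluxOR thallium dye | Probe or stimulus: Potassium/thallium depolarization pulse | Schedule: Overnight 37 °C plating, 90 min RT dye, 20 min compound | Detection: Kinetic thallium-flux fluorescence | Read-out: Max-minus-min fluorescence over baseline, percent of buffer-to-R-L3 span | Benchmarks: Low control buffer, high control R-L3 activator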

[2] = target: Potassium voltage-gated channel subfamily KQT member 1 (Homo sapiens) (UniProt P51787); experiment: KCNQ1 potassium channel potentiators, confirmation, FluxOR thallium flux, CHO cells, duplicates (AID 493007;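 active = potentiation averaged over duplicate wells exceeding buffer-only control mean by more than 3 SD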;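 for outcome: cells depolarized by a potassium plus thallium sulfate stimulus after compound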); settings: KCNQ1 cell line, FluxOR thallium flux fluorescence, at 10 µM; active compounds read high, % of reference activator effect, buffer zero
In short: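 Material: KCNQ1-expressing CHO cell line; Incubation: FluxOR dye loading 90 min, compound exposure 20 min, room temperature; Detection: FluxOR Tl+ flux fluorescence, 10 s baseline plus 110 s recording; Read-out: percent activation between buffer and R-L3 responses; Control set: buffer-only wells as 0% and R-L3 activator as 100%; Replication: duplicate wells per compound.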

[3] = target: Potassium voltage-gated channel subfamily KQT member 2 (Rattus norvegicus) (UniProt O88943); experiment: rat KCNQ2 channel potentiation, selectivity assay for KCNQ1 potentiator project, KCNQ2-CHO-K1 cells (AID 493009;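 active = mean duplicate potentiation above the buffer control mean plus 5 SD of buffer wells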;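 note: assay conditions were tuned for KCNQ1 rather than KCNQ2 modulators; signal is max minus min fluorescence divided by baseline after thallium stimulus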); settings: FluxOR thallium flux fluorescence, at 10 µM; active compounds read high, scaled: buffer 0, activator control 100
[4] = target: Potassium voltage-gated channel subfamily KQT member 1 (Homo sapiens) (UniProt P51787); experiment: KCNQ1 channel current potentiators, confirmation, orthogonal assay for KCNQ1 potentiator project, IonWorks patch clamp, KCNQ1-CHO cells (AID 493184); settings: automated patch clamp current, at 10 µM; active compounds read high;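 for current potentiation: percent change of the same well's current before compound addition so 0% = no change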
In short: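 assay system = KCNQ1-expressing CHO cells | medium = external bath solution at pH 7.4 | probe or stimulus = 2,000 ms depolarization, -90 to +40 mV | compound dosing = 10 µM final, single point | measured by = automated voltage clamp, amphotericin B perforated patch | measure = percent current increase versus pre-compound level | replication = duplicates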

Chain of Potassium voltage-gated channel subfamily KQT member 2 (Rattus norvegicus) (O88943 whole entry, looked up): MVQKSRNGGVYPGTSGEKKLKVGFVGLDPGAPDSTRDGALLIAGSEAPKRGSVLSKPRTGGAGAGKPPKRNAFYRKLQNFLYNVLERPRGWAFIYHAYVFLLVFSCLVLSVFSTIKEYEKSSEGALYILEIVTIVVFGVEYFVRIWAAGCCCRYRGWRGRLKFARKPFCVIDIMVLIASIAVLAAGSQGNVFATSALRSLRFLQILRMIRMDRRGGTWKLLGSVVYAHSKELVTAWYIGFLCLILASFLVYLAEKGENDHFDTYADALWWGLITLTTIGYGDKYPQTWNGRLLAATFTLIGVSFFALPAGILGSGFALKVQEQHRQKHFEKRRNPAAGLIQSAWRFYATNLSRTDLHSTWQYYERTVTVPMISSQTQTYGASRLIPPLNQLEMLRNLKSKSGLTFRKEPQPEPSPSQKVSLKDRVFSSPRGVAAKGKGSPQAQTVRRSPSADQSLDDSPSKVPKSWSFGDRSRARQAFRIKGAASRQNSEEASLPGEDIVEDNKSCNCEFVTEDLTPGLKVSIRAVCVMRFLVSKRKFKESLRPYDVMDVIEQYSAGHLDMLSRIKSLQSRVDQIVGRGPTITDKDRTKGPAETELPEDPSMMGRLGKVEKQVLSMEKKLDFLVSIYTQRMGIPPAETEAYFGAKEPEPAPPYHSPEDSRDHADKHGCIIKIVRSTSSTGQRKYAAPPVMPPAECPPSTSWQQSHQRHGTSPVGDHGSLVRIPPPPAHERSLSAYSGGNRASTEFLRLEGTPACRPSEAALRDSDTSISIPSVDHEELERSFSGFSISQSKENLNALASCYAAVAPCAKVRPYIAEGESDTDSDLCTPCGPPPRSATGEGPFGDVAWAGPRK
Chain of Potassium voltage-gated channel subfamily KQT member 1 (Homo sapiens) (P51787 whole entry, looked up): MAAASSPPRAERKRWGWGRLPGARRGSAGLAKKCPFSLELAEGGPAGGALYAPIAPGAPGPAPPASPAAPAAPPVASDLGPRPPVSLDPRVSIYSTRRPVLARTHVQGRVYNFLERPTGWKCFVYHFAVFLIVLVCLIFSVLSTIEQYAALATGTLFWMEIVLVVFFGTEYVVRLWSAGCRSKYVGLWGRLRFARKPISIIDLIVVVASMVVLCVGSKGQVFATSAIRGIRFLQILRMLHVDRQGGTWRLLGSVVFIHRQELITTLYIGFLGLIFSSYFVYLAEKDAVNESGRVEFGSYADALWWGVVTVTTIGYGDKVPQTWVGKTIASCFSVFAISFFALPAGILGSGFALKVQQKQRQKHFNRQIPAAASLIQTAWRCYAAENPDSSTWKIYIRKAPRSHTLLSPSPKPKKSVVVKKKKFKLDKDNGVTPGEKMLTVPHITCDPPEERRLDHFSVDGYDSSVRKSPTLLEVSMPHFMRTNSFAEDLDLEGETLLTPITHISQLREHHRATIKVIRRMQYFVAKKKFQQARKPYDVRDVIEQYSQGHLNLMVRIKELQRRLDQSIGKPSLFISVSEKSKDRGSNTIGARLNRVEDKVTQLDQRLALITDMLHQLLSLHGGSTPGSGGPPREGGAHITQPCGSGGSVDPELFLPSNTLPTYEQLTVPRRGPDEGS

Row | Compound | activation [1] | potentiation [2] | potentiation [3] | outcome [4] | outcome [1] | outcome [2] | outcome [3] | current potentiation [4]
1 | CCOC(=O)C1=NN(C(=O)c2ccccc2)C(O)(c2ccc(C)cc2)C1 (stereo not given) | 141% (active) | 49.5% (active) | 216% (active) | inactive | – | – | – | –
2 | Cc1ccc(-c2csc(NC(=S)NC(=O)c3ccco3)n2)cc1 | 180% (active) | 71% (active) | 164% (active) | inactive | – | – | – | –
3 | Cc1cc(C)nc(N(C#N)CC(=O)c2ccccc2)n1 | – | – | – | inactive | inactive | inactive | inactive | –
4 | CC(=O)c1ccc(OCc2cc(C(=O)N(C)Cc3nc4c(C)cccc4[nH]3)no2)cc1 | – | 18% (active) | – | inactive | inactive | – | inactive | –
5 | Cc1ccc(-c2noc(CCC(=O)Nc3ccccc3N3CCN(C)CC3)n2)cc1 | – | – | – | inactive | inactive | inactive | inactive | –
6 | CC(=O)CSc1ncnc2sc3c(c12)CCC(C)C3 (stereo not given) | 474% (active) | 154% (active) | 406% (active) | inactive | – | – | – | –
7 | Cc1cc(O)ccc1N=Cc1c(C(F)(F)F)[nH][nH]c1=O | – | – | – | inactive | inactive | inactive | inactive | –
8 | CC1=CC(=O)C(C(C)C)=CC1=NC(=O)c1ccc(C)cc1 | – | – | – | inactive | inactive | inactive | inactive | –
9 | CCOc1ccccc1NC(=O)C1CCCN(S(=O)(=O)c2ccccc2)C1 (stereo not given) | – | – | – | inactive | inactive | inactive | inactive | –
10 | C=CCn1c(N)c(C(=O)Nc2ccc(C)cc2)sc1=S | – | – | – | inactive | inactive | inactive | inactive | –
11 | COc1cc(/C=N/NC(=O)c2ccoc2C)ccc1OCCN1CCCCC1 | – | 23.5% (active) | – | inactive | inactive | – | inactive | –
12 | CC1CCCCN1S(=O)(=O)c1ccc(S(=O)(=O)N(CC(=O)Nc2ccccc2)Cc2cccs2)cc1 (stereo not given) | – | – | – | inactive | inactive | inactive | inactive | –
13 | CC1CCN(C(=S)NC(=O)c2ccccc2)CC1 | – | – | 150% (active) | inactive | inactive | inactive | – | –
14 | O=C(O)c1ccccc1C(=O)NNc1ccc(Cl)cc1 | – | – | – | inactive | inactive | inactive | inactive | –
15 | Cc1cc([N+](=O)[O-])ccc1-c1ccc(C2Nc3ccccc3C(=O)N2O)o1 (stereo not given) | 174% (active) | 18.5% (active) | 158% (active) | inactive | – | – | – | –
16 | Cc1ccnc(NC(=S)NC(=O)c2cncc(Br)c2)c1 | – | – | – | inactive | inactive | inactive | inactive | –
17 | Cc1ccc2nc(NC(=O)c3ccc(Br)o3)sc2c1 | – | – | – | inactive | inactive | inactive | inactive | –
18 | CCc1nnc(SCC(=O)Nc2nnc(C)s2)n1CC1CCCO1 (stereo not given) | 278% (active) | 86.5% (active) | 274% (active) | inactive | – | – | – | –
19 | Cc1cc(Cl)ccc1OCC(=O)NNC(=O)C1CCCO1 (stereo not given) | – | – | – | inactive | inactive | inactive | inactive | –
20 | CN(Cc1cn[nH]c1-c1ccc2c(c1)OCO2)C1CCOCC1 | – | – | – | inactive | inactive | inactive | inactive | –

Row | Compound | activation [1] | potentiation [2] | potentiation [3] | outcome [4] | outcome [1] | outcome [2] | outcome [3] | current potentiation [4]
21 | CCC1(c2ccccc2)NC(=S)N(c2ccc(C)c(C)c2)N1 (stereo not given) | 542% (active) | 271% (active) | 572% (active) | inactive | – | – | – | –
22 | Cc1sc(-n2c(C)cc(/C=N/n3cnnc3)c2C)c(C#N)c1C | – | 17.5% (active) | – | inactive | inactive | – | inactive | –
23 | O=C(CSc1nc2cc(Cl)ccc2s1)c1ccco1 | – | 24% (active) | – | inactive | inactive | – | inactive | –
24 | O=C(Nc1ccncc1)c1ccc([N+](=O)[O-])cc1Cl | – | – | – | inactive | inactive | inactive | inactive | –
25 | O=C(COC(=O)CNC(=O)c1ccc(Cl)cc1Cl)Nc1cccc(S(=O)(=O)N2CCCC2)c1 | – | – | – | inactive | inactive | inactive | inactive | –
26 | Cc1ccccc1C(=O)c1c[nH]c(C(=O)N2CCN(c3ccccc3F)CC2)c1 | – | – | – | inactive | inactive | inactive | inactive | –
27 | S=c1[nH]nc(CSc2nc3ccccc3s2)n1C1CCCCC1 | 142% (active) | 31% (active) | 147% (active) | inactive | – | – | – | –
28 | CC(C)n1cc(NC(=O)c2cc(-c3ccccc3)on2)cn1 | 182% (active) | 35.5% (active) | 236% (active) | inactive | – | – | – | –
29 | Cc1ccc2c(c1)c(C)c(C)n2CC(O)CN1CCCCC1C (stereo not given) | – | – | – | inactive | inactive | inactive | inactive | –
30 | O=C(NC(=S)Nc1ccc(N2CCCCC2)cc1)c1ccco1 | 214% (active) | 180% (active) | 228% (active) | inactive | – | – | – | –
31 | Cc1[nH]n(-c2ccc(Cl)cc2)c(=O)c1/C=N/c1nnc(-c2ccccc2)s1 | 678% (active) | 182% (active) | 466% (active) | inactive | – | – | – | –
32 | Cc1ccc(OCc2n[nH]c(=S)n2-c2ccc(Br)cc2)cc1 | – | 22.5% (active) | 146% (active) | inactive | inactive | – | – | –
33 | CCOC(=O)CSc1nc(C2CC2)cc(-c2ccc(F)cc2)c1C#N | 166% (active) | 52% (active) | 160% (active) | inactive | – | – | – | –
34 | Cc1cc(C)n(/N=C/c2cc(Cl)cc(Cl)c2O)c(=O)c1 | – | – | – | inactive | inactive | inactive | inactive | –
35 | COc1cccc(C(=O)COc2ccc(NC(=O)c3ccccc3)cc2)c1 | – | – | – | inactive | inactive | inactive | inactive | –
36 | O=C(NC(=S)NC1CCCc2ccccc21)c1ccco1 (stereo not given) | 188% (active) | 122% (active) | 272% (active) | inactive | – | – | – | –
37 | O=C(OCc1cccc([N+](=O)[O-])c1)c1ccncc1 | – | – | – | inactive | inactive | inactive | inactive | –
38 | O=S(=O)(c1cc(F)cc(F)c1)N1CCN(c2ncccn2)CC1 | – | – | – | inactive | inactive | inactive | inactive | –
39 | Fc1ccccc1Nc1nc(Cl)nc(Cl)n1 | – | – | – | inactive | inactive | inactive | inactive | –
40 | CC1CCc2c(sc3[nH]c(=S)n(C)c(=O)c23)C1 (stereo not given) | 446% (active) | 254% (active) | 552% (active) | inactive | – | – | – | –

Row | Compound | activation [1] | potentiation [2] | potentiation [3] | outcome [4] | outcome [1] | outcome [2] | outcome [3] | current potentiation [4]
41 | Nc1nc(-c2ccccc2)c(N=Nc2ccccc2Cl)s1 | 488% (active) | 168% (active) | 416% (active) | inactive | – | – | – | –
42 | CCOC(=O)c1ccc(-c2ccc(C3Nc4ccccc4C(=O)N3O)o2)cc1 (stereo not given) | – | – | – | inactive | inactive | inactive | inactive | –
43 | Cc1ccc(S(=O)(=O)N2CCCC(C(=O)Nc3ccc(C(=O)O)cc3)C2)cc1Cl (stereo not given) | – | – | – | inactive | inactive | inactive | inactive | –
44 | C/C(=N\NC(=O)c1cc2ccccc2cc1O)c1cc2ccccc2o1 | 706% (active) | 478% (active) | 746% (active) | inactive | – | – | – | –
45 | CCCCN(CCCC)c1ccc(C(=O)c2ccccc2C(=O)O)c(O)c1 | 212% (active) | 51.5% (active) | 182% (active) | – | – | – | – | 15.1% (active)
46 | CO/N=C/CC(=O)Nc1ccc(F)cc1F | – | – | – | inactive | inactive | inactive | inactive | –
47 | FC(F)Sc1nc2ccccc2[nH]1 | 154% (active) | – | – | inactive | – | inactive | inactive | –
48 | O=C(N/N=C/c1ccccn1)c1cc(Br)ccc1O | 147% (active) | 24% (active) | 182% (active) | inactive | – | – | – | –
49 | Cc1cc(/C=C2\C(=N)N3N=C(c4ccco4)SC3=NC2=O)c(C)n1Cc1ccccc1 | – | 37% (active) | – | inactive | inactive | – | inactive | –
50 | CC(NC(=O)CS(=O)(=O)c1ccccc1)c1ccccc1 (stereo not given) | – | – | – | inactive | inactive | inactive | inactive | –
51 | O=C(Nc1ccccc1)C1=C(c2ccccc2)S(=O)(=O)CCS1(=O)=O | – | – | – | inactive | inactive | inactive | inactive | –
52 | CC(C)NC(=O)C1(S(=O)(=O)c2ccccc2)CC=CC1 | – | – | – | inactive | inactive | inactive | inactive | –
53 | CC12CCC(C(=O)N(CSC(=S)N/N=C\c3ccccc3Cl)C1=O)C2(C)C (stereo not given) | 178% (active) | 47% (active) | 152% (active) | inactive | – | – | – | –
54 | Cc1sc(N/N=C/c2ccco2)nc1-c1ccccc1 | – | – | – | inactive | inactive | inactive | inactive | –
55 | Cn1c(=O)c2c3c(sc2n2c(SCC(N)=O)nnc12)CC(C(C)(C)C)CC3 (stereo not given) | – | – | – | inactive | inactive | inactive | inactive | –
56 | COC(=O)[C@@H]1CCCN1C(=O)CCc1nnc(CCC2CCCCC2)o1 | – | – | – | inactive | inactive | inactive | inactive | –
57 | COc1cc(C(=O)NNC(=O)C2CC2)cc(OC)c1OC | – | – | – | inactive | inactive | inactive | inactive | –
58 | COc1ccccc1C(=O)NNC(=O)C(=O)NCc1ccccc1 | 188% (active) | 59.5% (active) | 218% (active) | inactive | – | – | – | –
59 | COc1cc(/C=C2\C(=O)N(C)C(=S)N2C)ccc1O | – | – | – | inactive | inactive | inactive | inactive | –
60 | O=c1[nH]c(Nc2ccccc2)cc2cc(Br)ccc12 | – | – | – | inactive | inactive | inactive | inactive | –
